Structures are written as SMILES. pIC50: −log10 of the molar value.

Assay [1] concerns the target T1, Proteasome Macropain subunit MB1 (Homo sapiens, UniProt P28074).
T1 sequence (P28074 whole entry): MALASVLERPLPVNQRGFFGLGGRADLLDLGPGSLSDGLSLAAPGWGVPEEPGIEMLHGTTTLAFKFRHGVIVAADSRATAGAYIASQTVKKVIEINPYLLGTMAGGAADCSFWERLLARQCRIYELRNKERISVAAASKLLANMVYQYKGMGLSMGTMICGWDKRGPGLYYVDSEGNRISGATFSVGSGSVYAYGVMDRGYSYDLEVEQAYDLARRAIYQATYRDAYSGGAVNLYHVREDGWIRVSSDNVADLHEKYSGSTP
The assay can be described thus: Inhibition of chymotrypsin-like activity of human 20S proteasome beta5 subunit using Suc-LLVY-Glo as substrate incubated for 2 hrs followed by substrate addition and measured for 10 mins by bioluminescent assay. In outline: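 Human constitutive 20S proteasome (1 μg/mL) was combined with compound serially diluted in 10 mM HEPES pH 7.6, with final DMSO 1% (v/v). After 2 h at 25 °C, Suc-LLVY-Glo (CT-L), Z-LRR-Glo (T-L) or Z-nLPnLD-Glo (C-L) reagent was added. Luminescence was read over 10 min, and IC50 was taken from inhibition rates.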

Assay [2] concerns the target T2, Proteasome Macropain subunit MB1 (Homo sapiens) (UniProt P28074).
T2 sequence (whole entry): T1 sequence (P28074 whole entry)
The assay can be described thus: Inhibition of chymotrypsin-like activity of human 20S proteasome beta5 subunit at 50 uM using Suc-LLVY-Glo as substrate incubated for 2 hrs followed by substrate addition and measured for 10 mins by bioluminescent assay relative to control. The conditions noted are these: time 130.0 min. The method, boiled down: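 Human constitutive 20S proteasome (1 µg/mL) was incubated with compound for 2 h at 25 °C in 10 mM HEPES pH 7.6 with 1% DMSO final. Suc-LLVY-Glo substrate was then added, and luminescence was read over 10 min. Inhibition rate was calculated against the uninhibited signal.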

The test system of assay [3] is HEK293. The assay can be described thus: Cytotoxicity against human HEK293 cells assessed as reduction in cell viability after 72 hrs by Cell Titer-Glo assay. The class given is cell-based. As to conditions: HEK293, 72 h. The method, boiled down: (§1)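 Cells were cultured in their respective media with 10% FBS, seeded from log phase at 1000 cells/well, and given compound after 18–24 h. After 72 h, an equal volume of CellTiter-Glo reagent was added and luminescence was read at 37 °C. IC50 came from dose-response curve fits; values are mean ± SD of three independent experiments, each in biological triplicate.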
On the technique in general: In ATP-based viability assays light output follows the ATP content of the culture.

The subject of assay [4] is HCT-116. The assay can be described thus: Cell cycle arrest in human HCT-116 cells assessed as accumulation at S phase at 1 uM after 24 hrs by propidium iodide staining based flow cytometric analysis (reference value: 50%). Format: functional. (In general: In flow cytometry, cells or beads pass a laser one at a time.)
A short description of assay [5]: Cytotoxicity against human PC3M1E8 cells assessed as reduction in cell viability after 72 hrs by Cell Titer-Glo assay. The class given is functional, cell-based. The conditions noted are these: PC3M1E8, 72 h. In outline:
as §1

In assay [6] the test system is HCT-116. The assay can be described thus: Cytotoxicity against human HCT-116 cells assessed as reduction in cell viability after 72 hrs by Cell Titer-Glo assay. As to conditions: HCT-116, 72 h. Format: functional, cell-based. The method, boiled down:
as §1

The subject of assay [7] is BGC-823. The assay can be described thus: Cytotoxicity against human BGC-823 cells assessed as reduction in cell viability after 72 hrs by Cell Titer-Glo assay. As to conditions: BGC-823, 72 h. Format: functional, cell-based. The method, boiled down:
as §1

Assay [8] relates to HCT-116. The assay can be described thus: Cell cycle arrest in human HCT-116 cells assessed as accumulation at G1 phase at 1 uM after 24 hrs by propidium iodide staining based flow cytometric analysis (reference value: 29%). Format: functional.
Assay [9] relates to HeLa. The assay can be described thus: Cytotoxicity against human HeLa cells assessed as reduction in cell viability after 72 hrs by Cell Titer-Glo assay. The class given is functional, cell-based. In outline: as §1
Assay [10] deals with A-375. The assay can be described thus: Cytotoxicity against human A-375 cells assessed as reduction in cell viability after 72 hrs by Cell Titer-Glo assay. Format: functional, cell-based. The conditions noted are these: A-375, 72 h. In outline: as §1
The subject of assay [11] is A549. The assay can be described thus: Cytotoxicity against human A549 cells assessed as reduction in cell viability after 72 hrs by Cell Titer-Glo assay. Format: functional, cell-based. As to conditions: A549, 72 h. In outline: as §1
Assay [12] relates to HT-29. The assay can be described thus: Cytotoxicity against human HT-29 cells assessed as reduction in cell viability after 72 hrs by Cell Titer-Glo assay. The class given is functional, cell-based. The conditions noted are these: HT-29, 72 h. The method, boiled down: as §1
In assay [13] the test system is HCT-116. The assay can be described thus: Cell cycle arrest in human HCT-116 cells assessed as accumulation at G2/M phase at 1 uM after 24 hrs by propidium iodide staining based flow cytometric analysis (reference value: 21%). Format: functional.
Assay [14] concerns the target T2, Proteasome Macropain subunit MB1 (Homo sapiens). The assay can be described thus: Reversible inhibition of human 20S proteasome beta5 subunit assessed as residual enzyme activity using Suc-LLVY-Glo as substrate preincubated for 2 hrs followed by compound washout and further incubated for 4 hrs followed by substrate addition and measured after 10 mins by bioluminescent assay relative to control. In outline: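 Human 20S proteasome (8 μg/mL) was pre-incubated with inhibitor for 2 h at 25 °C. Samples were then washed five times in assay buffer on 100 kDa cut-off centrifugal filters (14,000 g, 5 min each) and recovered. After a further 4 h at 25 °C, Suc-LLVY-Glo was added and luminescence was read after 10 min. Unwashed samples held an extra 4 h served as the standard.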

In the case of `Cc1ccc(S(=O)(=O)N[C@@H](Cc2ccccc2)C(=O)N[C@@H](Cc2ccc(O)cc2)C(=O)N[C@@H](CC(C)C)C(=O)c2ccco2)cc1`, in [1], the pIC50 (as a rule, −log10 of the IC50, conventionally taken in molar units) is 5.63. In addition, the inhibition – broadly, the drop in the measured response relative to a control, in per cent – in [2] is greater than 50%.

In assay [1], `CC(C)C[C@H](NC(=O)[C@H](Cc1ccc(Cl)cc1)NC(=O)[C@H](Cc1ccccc1)NC(=O)OCc1ccccc1)C(=O)c1ccco1` had a pIC50 of less than 4.30. In addition, the inhibition in [2] is greater than 50%.

Regarding `COC[C@H](NC(=O)[C@H](Cc1ccccc1)NC(=O)OCc1ccccc1)C(=O)N[C@@H](CC(C)C)C(=O)c1ccco1`, the pIC50 in assay [1] was 5.38. The inhibition in [2] is greater than 50%.

Take `COc1ccc(C[C@H](NS(=O)(=O)c2ccc(C)cc2)C(=O)N[C@@H](Cc2ccc(O)cc2)C(=O)N[C@@H](CC(C)C)C(=O)c2ccco2)cc1`: the pIC50 in [1] was 6.27; in assay [3] it was less than 4.30; in assay [5], 5.30; in [6] it was 5.45; in [7] it was 5.08; in assay [9] it was 5.20. In addition, the pIC50 in assay [10] is 5.41; in [11], 4.88; in [12], 5.27. The Activity in assay [4] worked out at 25%; in [8], 24%; in [13], 51%. Also, the inhibition in assay [2] is greater than 50%.

Regarding `COc1ccc(C[C@H](NC(=O)[C@H](Cc2ccccc2)NC(=O)c2ccccc2Br)C(=O)N[C@@H](CC(C)C)C(=O)c2ccco2)cc1`, the pIC50 in assay [1] is less than 4.30. The compound further returned an inhibition in assay [2] greater than 50%.

Consider `COC[C@H](NC(=O)[C@H](CC(=O)NCCC(C)C)NS(=O)(=O)c1ccc(C)cc1)C(=O)N[C@@H](CC(C)C)C(=O)c1ccco1`, for which the pIC50 in [1] is less than 4.30. Besides, the inhibition in assay [2] was greater than 50%.

As for `COC[C@H](NC(=O)[C@H](CC(=O)NCC(C)C)NS(=O)(=O)c1ccc(C)cc1)C(=O)N[C@@H](CC(C)C)C(=O)c1ccco1`, the pIC50 in assay [1] was 6.17; in assay [3], less than 4.30; in [5], 5.43; in assay [6], 5.78; in assay [7], 5.40; in assay [9], 5.61. Further, the pIC50 in assay [10] is 5.58; in assay [11], 4.75; in [12], 5.31. In addition, the Activity in assay [4] was determined as 30%; in assay [8], 27%; in assay [13], 43%. The same compound had an inhibition in assay [2] greater than 50%.

`COc1ccc(C[C@H](NC(=O)c2cnccn2)C(=O)N[C@@H](Cc2ccc(O)cc2)C(=O)N[C@@H](CC(C)C)C(=O)c2ccco2)cc1` gave a pIC50 in [1] of 5.08. In [2], this compound came in with an inhibition greater than 50%.

For `CC(C)C[C@H](NC(=O)[C@H](C)NC(=O)[C@H](Cc1ccccc1)NC(=O)OCc1ccccc1)C(=O)c1ccco1`, in [1], the pIC50 was less than 4.30. In assay [2], this compound had an inhibition greater than 50%.

In assay [1], `COC[C@H](NC(=O)[C@H](Cc1ccccc1)NC(=O)OC(C)(C)C)C(=O)N[C@@H](CC(C)C)C(=O)c1ccco1` showed a pIC50 of 4.85. In addition, in assay [2], the inhibition was greater than 50%.

Regarding `CC(C)C[C@H](NC(=O)[C@H](C)NC(=O)[C@H](Cc1ccccc1)NC(=O)OC(C)(C)C)C(=O)c1ccco1`, the negative-log IC50 (pIC50) in assay [1] is 4.34. Moreover, the inhibition in [2] was greater than 50%.

The compound `COc1ccc(C[C@H](NC(=O)[C@H](Cc2ccccc2)NC(=O)c2ccccc2OC)C(=O)N[C@@H](CC(C)C)C(=O)c2ccco2)cc1` showed a pIC50 in assay [1] of less than 4.30. The inhibition in [2] was greater than 50%.

The compound `CC(C)C[C@H](NC(=O)[C@H](Cc1ccc(O)cc1)NC(=O)[C@H](Cc1ccc(Cl)cc1)NC(=O)OC(C)(C)C)C(=O)c1ccco1` gave a negative logarithm of the IC50 (pIC50) in assay [1] of 5.14. The compound also came in with an inhibition in [2] greater than 50%.

For the compound `COc1ccc(C[C@H](NC(=O)OC(C)(C)C)C(=O)N[C@@H](Cc2ccc(Cl)cc2)C(=O)N[C@@H](CC(C)C)C(=O)c2ccco2)cc1`, the negative-log IC50 (pIC50) in assay [1] was 4.30. Besides, the inhibition in assay [2] was greater than 50%.

In assay [1], `COc1ccc(C[C@H](NC(=O)[C@H](Cc2ccccc2)NC(=O)c2ccccc2C)C(=O)N[C@@H](CC(C)C)C(=O)c2ccco2)cc1` showed a pIC50 of 5.50. In assay [2], this compound yielded an inhibition greater than 50%.

Compound `COC[C@H](NC(=O)[C@H](Cc1ccc(OC)cc1)NC(=O)OC(C)(C)C)C(=O)N[C@@H](CC(C)C)C(=O)c1ccco1` had a pIC50 in assay [1] of 5.23. The compound further yielded an inhibition in [2] greater than 50%.

The compound `CC(=O)N[C@@H](Cc1ccccc1)C(=O)N[C@@H](Cc1ccc(O)cc1)C(=O)N[C@@H](CC(C)C)C(=O)c1ccco1` showed a pIC50 in assay [1] of 4.86. Moreover, the inhibition in assay [2] was greater than 50%.

For the compound `COc1ccc(C[C@H](NC(=O)OC(C)(C)C)C(=O)N[C@@H](C)C(=O)N[C@@H](CC(C)C)C(=O)c2ccco2)cc1`, the pIC50 in assay [1] is 4.92. The same compound had an inhibition in assay [2] greater than 50%.

`Cc1ccc(S(=O)(=O)N[C@@H](CC(=O)NCC(C)C)C(=O)N[C@@H](C)C(=O)N[C@@H](CC(C)C)C(=O)c2ccco2)cc1`: the pIC50 in assay [1] was 5.51. This compound had an inhibition in assay [2] greater than 50%.

For `COc1ccc(C[C@H](NC(=O)[C@H](Cc2ccccc2)NC(=O)c2ccccc2[N+](=O)[O-])C(=O)N[C@@H](CC(C)C)C(=O)c2ccco2)cc1`, the pIC50 in [1] is 5.14. Also, in assay [2], the inhibition is greater than 50%.

On to `CC(C)C[C@H](NC(=O)[C@H](Cc1ccc(O)cc1)NC(=O)[C@H](Cc1ccc(O)cc1)NC(=O)c1ccc(CO)cc1)C(=O)c1ccco1`, for which the pIC50 in assay [1] was 5.34. The compound also displayed an inhibition in [2] greater than 50%.

For the compound `CC(C)C[C@H](NC(=O)[C@H](Cc1ccccc1)NC(=O)c1cnccn1)B(O)O`, in [14], the Activity was determined as 80%.

With `Cc1ccc(S(=O)(=O)N[C@@H](CC(=O)NCC(C)(C)C)C(=O)N[C@@H](C)C(=O)N[C@@H](CC(C)C)C(=O)c2ccco2)cc1`, in [1], the pIC50 was 5.25. In addition, the inhibition in assay [2] is greater than 50%.

Regarding `COc1ccc(C[C@H](NC(=O)[C@H](Cc2ccccc2)NC(=O)c2cnccn2)C(=O)N[C@@H](CC(C)C)C(=O)c2ccco2)cc1`, the pIC50 in [1] is less than 4.30. The compound also returned an inhibition in [2] greater than 50%.

For `Cc1ccc(S(=O)(=O)N[C@@H](CC(=O)NCCC(C)C)C(=O)N[C@@H](C)C(=O)N[C@@H](CC(C)C)C(=O)c2ccco2)cc1`, the pIC50 in assay [1] was 5.20. In [2], the inhibition was greater than 50%.

These data come from ChEMBL document CHEMBL4680218, “Design and synthesis of tripeptidyl furylketones as selective inhibitors against the β5 subunit of human 20S proteasome” (Eur J Med Chem, 2020).
